≈ marks a conversion by molar mass, not a printed value. Like-named read-outs stand apart in the source and are kept apart here.
Assays:
[1] = tested on: Staphylococcus aureus (ATCC 29213); test: MIC, broth microdilution; type: cell-based; details: ATCC29213, read-out: Minimum inhibitory concentration (MIC), SA
Procedure, shortened: (§1)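 Antibacterial MICs by CLSI broth microdilution in Mueller-Hinton broth. Test compounds and standard drugs are serially diluted two-fold from 512 to 0.25. The bacterial broth culture is grown 2-6 h to a 0.5 McFarland turbidity, then adjusted with sterile solution to the final inoculum.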

[2] = tested on: Candida albicans (NCIM 2087); test: Agar disk diffusion, inhibition zone; type: cell-based; details: 100 µg/8 mm disc, triplicate, mean ± SD
[3] = tested on: Klebsiella aerogenes (NCIM-2098); test: Agar disk diffusion, inhibition zone; type: cell-based; details: 100 µg/8 mm disc, triplicate, mean ± SD
[4] = tested on: Klebsiella aerogenes (NCIM-2098); test: MIC, broth microdilution; type: cell-based; details: NCIM2098, read-out: Minimum inhibitory concentration (MIC), KA
Procedure, shortened: as §1

[5] = tested on: Madin Darby canine kidney (MDCK) cells; details: dog
[6] = tested on: Staphylococcus aureus (ATCC 29213); test: Agar disk diffusion, inhibition zone; type: cell-based; details: 100 µg/8 mm disc, triplicate, mean ± SD
Procedure, shortened: (§2)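 Agar disk diffusion on Mueller-Hinton agar plates seeded with a standard bacterial suspension. Test compound stock in DMSO, diluted with distilled water; 8 mm sterile filter-paper discs soaked in the solution. Ampicillin was the reference. Plates incubated at 35 °C for 24 h, in triplicate. Read-out is the average inhibition-zone diameter (mm) around each disc.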

[7] = tested on: Adeno virus-2; test: CPE reduction assay in HEL cells; type: cell-based; details: read-out: Antiviral EC50, Adeno virus-2
[8] = tested on: Aspergillus fumigatus (NCIM 2081); test: Agar disk diffusion, inhibition zone; type: cell-based; details: 100 µg/8 mm disc, triplicate, mean ± SD
[9] = tested on: Pseudomonas aeruginosa (MCCB 0035); test: Agar disk diffusion, inhibition zone; type: cell-based; details: 100 µg/8 mm disc, triplicate, mean ± SD
[10] = tested on: Vero cells; details: Vero cell cultures; microscopically detectable alteration of normal cell morphology
[11] = tested on: Aspergillus niger (NCIM 2191); test: MIC, broth microdilution; type: cell-based; details: NCIM2191, read-out: Minimum inhibitory concentration (MIC), AN
Procedure, shortened: (§3)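 Antifungal MICs by CLSI broth microdilution in Sabouraud liquid medium. Test compounds and standard drugs are serially diluted two-fold from 512 to 0.25. The fungal broth culture is grown 24 h at 35 °C to a 0.5 McFarland turbidity, then adjusted with sterile solution to the final inoculum.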

[12] = tested on: Aspergillus niger (NCIM 2191); test: Agar disk diffusion, inhibition zone; type: cell-based; details: 100 µg/8 mm disc, triplicate, mean ± SD
Procedure, shortened: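 For the fungal strain, discs soaked in test compound solution (DMSO stock diluted with distilled water) sat on seeded Mueller-Hinton agar. Clotrimazole was the reference. Incubation ran 48 h at 35 °C, in triplicate. Zone of growth inhibition recorded in mm as the mean diameter around each disc.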

[13] = tested on: Candida albicans (NCIM 2087); test: MIC, broth microdilution; type: cell-based; details: NCIM2087, read-out: Minimum inhibitory concentration (MIC), CA
Procedure, shortened: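 CLSI broth microdilution in Sabouraud liquid medium, with test compound two-fold serially diluted from 512 to 0.25. Fungal broth culture grown 24 h at 35 °C to 0.5 McFarland turbidity, then adjusted with sterile solution to a final […] inoculum. MIC expressed in µg/mL.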

[14] = tested on: Streptococcus pneumonia (ATCC 49619); test: Agar disk diffusion, inhibition zone; type: cell-based; details: 100 µg/8 mm disc, triplicate, mean ± SD
[15] = tested on: Sindbis virus; test: CPE reduction assay in Vero cells; type: cell-based; details: read-out: Antiviral EC50, Sindbis virus
[16] = tested on: Reovirus-1; test: CPE reduction assay in Vero cells; type: cell-based; details: read-out: Antiviral EC50, Reovirus-1
[17] = tested on: Para-influenza-3 virus; test: CPE reduction assay in Vero cells; type: cell-based, Parainfluenza-3 virus; details: Vero, read-out: Antiviral EC50, Para-influenza-3 virus
[18] = tested on: Bacillus cereus (NCIM-2458); test: MIC, broth microdilution; type: cell-based; details: NCIM2458, read-out: Minimum inhibitory concentration (MIC), BC
Procedure, shortened: (§4)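 Broth microdilution per CLSI in Mueller-Hinton broth, using two-fold serial dilutions of test compound and reference drugs from 512 to 0.25. Bacterial broth cultures were grown 2-6 h to 0.5 McFarland turbidity, then diluted with sterile solution to the final inoculum. MIC is reported in µg/mL.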

[19] = tested on: Bacillus cereus (NCIM-2458); test: Agar disk diffusion, inhibition zone; type: cell-based; details: 100 µg/8 mm disc, triplicate, mean ± SD
[20] = tested on: Influenza A/H1N1 A/Ned/378/05; test: CPE reduction assay in MDCK cells; type: cell-based; details: Influenza A virus
[21] = tested on: Human embryonic lung (HEL) cells; details: HEL cell cultures; microscopically detectable alteration of normal cell morphology
[22] = tested on: Yellow Fever virus; test: microbe, parasite or virus in culture; type: cell-based; details: Yellow fever virus, Vero, read-out: Antiviral EC50, Yellow Fever virus
[23] = tested on: Influenza A/H3N2 A/HK/7/87; test: CPE reduction assay in MDCK cells; type: cell-based; details: Influenza A virus
[24] = tested on: Punta Toro virus; test: CPE reduction assay in Vero cells; type: cell-based; details: read-out: Antiviral EC50, Punta Toro virus
[25] = tested on: Salmonella typhimurium (NCIM-2501); test: Agar disk diffusion, inhibition zone; type: cell-based; details: 100 µg/8 mm disc, triplicate, mean ± SD
[26] = tested on: Influenza B B/Ned/537/05; test: CPE reduction assay in MDCK cells; type: cell-based; details: Influenza B virus, read-out: Antiviral EC50, Influenza B B/Ned/537/05, MTS
[27] = tested on: Pseudomonas aeruginosa (MCCB 0035); test: MIC, broth microdilution; type: cell-based; details: read-out: Minimum inhibitory concentration (MIC), PA
Procedure, shortened: as §4

[28] = tested on: Coxsackie virus B4; test: CPE reduction assay in Vero cells; type: cell-based; details: Enterovirus B, read-out: Antiviral EC50, Coxsackie virus B4
[29] = tested on: Cryptococcus neoformans (ATCC 9011); test: Agar disk diffusion, inhibition zone; type: cell-based; details: 100 µg/8 mm disc, triplicate, mean ± SD
[30] = tested on: Escherichia coli (ATCC 8739); test: MIC, broth microdilution; type: cell-based; details: ATCC8739, read-out: Minimum inhibitory concentration (MIC), EC
Procedure, shortened: as §4

[31] = tested on: MT4 cells; details: MT4 cell cultures; colorimetric MTT cell viability assay
[32] = tested on: Lactobacillus casei (NCIM-2651); test: Agar disk diffusion, inhibition zone; type: cell-based; details: 100 µg/8 mm disc, triplicate, mean ± SD
[33] = tested on: Aspergillus fumigatus (NCIM 2081); test: MIC, broth microdilution; type: cell-based; details: NCIM2081, read-out: Minimum inhibitory concentration (MIC), AF
Procedure, shortened: as §3

[34] = tested on: Vaccinia virus; test: microbe, parasite or virus in culture; type: cell-based; details: Orthopoxvirus vaccinia, HEL, read-out: Antiviral EC50, Vaccinia virus
[35] = tested on: Human Coronavirus (229E); test: CPE reduction assay in HEL cells; type: cell-based; details: read-out: Antiviral EC50, Human Coronavirus (229E)
[36] = tested on: Cryptococcus neoformans (ATCC 9011); test: MIC, broth microdilution; type: cell-based; details: ATCC9011, read-out: Minimum inhibitory concentration (MIC), CN
Procedure, shortened: as §3

[37] = tested on: Escherichia coli (ATCC 8739); test: Agar disk diffusion, inhibition zone; type: cell-based; details: 100 µg/8 mm disc, triplicate, mean ± SD
Procedure, shortened: as §2

Cc1ccc(S(=O)(=O)N2C(=O)CSC2c2ccccc2F)cc1 (stereo not drawn) [5h, 2-(2-Fluorophenyl)-3-[(4-methylphenyl)sulfonyl]-1,3-thiazolidin-4-one]
MIC [1]: 8 µg/mL (≈ 22.8 µM)
Diameter of growth inhibition zone, CA [2]: 15 ± 0.56 mm
Diameter of growth inhibition zone, KA [3]: 10 ± 0.5 mm
MIC [4]: 64 µg/mL (≈ 182 µM)
Cytotoxicity, Minimum cytotoxic conc. [5]: >100 µM
Diameter of growth inhibition zone, SA [6]: 19 ± 1.1 mm
EC50 [7]: > 100 µM
Diameter of growth inhibition zone, AF [8]: 15 ± 1.2 mm
Diameter of growth inhibition zone, PA [9]: 20 ± 0.6 mm
Minimum cytotoxic conc. [10]: >100 µM
MIC [11]: 32 µg/mL (≈ 91.1 µM)
Diameter of growth inhibition zone, AN [12]: 12 ± 0.66 mm
MIC [13]: 32 µg/mL (≈ 91.1 µM)
Diameter of growth inhibition zone, SP [14]: 10 ± 1.7 mm
EC50 [15]: > 100 µM
EC50 [16]: > 100 µM
EC50 [17]: > 100 µM
MIC [18]: 16 µg/mL (≈ 45.5 µM)
Diameter of growth inhibition zone, BC [19]: 14 ± 0.62 mm
EC50 ([20]; read-out: Antiviral EC50, Influenza A/H1N1 A/Ned/378/05, MTS): > 100 µM
EC50 ([20]; read-out: Antiviral EC50, Influenza A/H1N1 A/Ned/378/05, visual CPE score): > 100 µM
Minimum cytotoxic conc. [21]: >100 µM
EC50 [22]: > 100 µM
EC50 ([23]; read-out: Antiviral EC50, Influenza A/H3N2 A/HK/7/87, MTS): > 100 µM
EC50 ([23]; read-out: Antiviral EC50, Influenza A/H3N2 A/HK/7/87, visual CPE score): > 100 µM
EC50 [24]: > 100 µM
Diameter of growth inhibition zone, ST [25]: 14 ± 1.3 mm
EC50 [26]: > 100 µM
MIC [27]: 8 µg/mL (≈ 22.8 µM)
EC50 [28]: > 100 µM
Diameter of growth inhibition zone, CN [29]: 19 ± 1.1 mm
MIC [30]: 4 µg/mL (≈ 11.4 µM)
Minimum cytotoxic conc. [31]: 111 µM
Diameter of growth inhibition zone, LC [32]: 19 ± 1.2 mm
MIC [33]: 16 µg/mL (≈ 45.5 µM)
EC50 [34]: > 100 µM
EC50 [35]: > 100 µM
MIC [36]: 8 µg/mL (≈ 22.8 µM)
Diameter of growth inhibition zone, EC [37]: 23.8 ± 0.9 mm
